Data reported in ChEMBL document CHEMBL2407081, “Discovery of potent, isoform-selective inhibitors of histone deacetylase containing chiral heterocyclic capping groups and a N-(2-aminophenyl)benzamide binding unit” (J Med Chem, 2013).
The source made the active and inactive calls. The calls are words filed in the database; no cut-off is given here.

Assays:
Jurkat [1] = assay: Cell cycle arrest in human Jurkat cells assessed as accumulation at G0/G1 phase at 10 uM after 24 hrs by FITC/propidium iodide staining-based FACS flow cytometric analysis (reference value: 69.5%); assay type: functional
Method in brief: (§1)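 HeLa and Jurkat human cells were cultured for 24 h with compound at two concentrations. The control was an equal volume of the DMSO diluent. Cellular DNA and protein content were then measured by flow cytometry, and the percentage of cells in sub-G1, G0/G1, S and G2/M was read out.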

Jurkat [2] = assay: Cell cycle arrest in human Jurkat cells assessed as accumulation at sub-G1 phase at 10 uM after 24 hrs by FITC/propidium iodide staining-based FACS flow cytometric analysis (reference value: 2%); assay type: functional; method in brief: as §1
Jurkat [3] = assay: Cell cycle arrest in human Jurkat cells assessed as accumulation at sub-G1 phase at 1 uM after 24 hrs by FITC/propidium iodide staining-based FACS flow cytometric analysis (reference value: 6.8%); assay type: functional; method in brief: as §1
Jurkat [4] = assay: Cell cycle arrest in human Jurkat cells assessed as accumulation at G2/M phase at 1 uM after 24 hrs by FITC/propidium iodide staining-based FACS flow cytometric analysis (reference value: 14.4%); assay type: functional; method in brief: as §1
Jurkat [5] = assay: Cell cycle arrest in human Jurkat cells assessed as accumulation at G0/G1 phase at 1 uM after 24 hrs by FITC/propidium iodide staining-based FACS flow cytometric analysis (reference value: 55.5%); assay type: functional; method in brief: as §1
HeLa [6] = assay: Induction of apoptosis in human HeLa cells assessed as PARP cleavage at 1 to 10 uM after 24 hrs by Western blot analysis; assay type: functional, cell-based
HCT-116 = assay: Cytotoxicity against human HCT116 cells assessed as growth inhibition by measuring cellular ATP level after 72 hrs by cell-titer glo assay; assay type: functional, cell-based; conditions: HCT-116, 72 h
MCF7 = assay: Cytotoxicity against human MCF7 cells assessed as growth inhibition by measuring cellular ATP level after 72 hrs by cell-titer glo assay; assay type: functional, cell-based; conditions: MCF7, 72 h
Jurkat [7] = assay: Cell cycle arrest in human Jurkat cells assessed as accumulation at S phase at 1 uM after 24 hrs by FITC/propidium iodide staining-based FACS flow cytometric analysis (reference value: 22.3%); assay type: functional; method in brief: as §1
DU-145 = assay: Cytotoxicity against human DU145 cells assessed as growth inhibition by measuring cellular ATP level after 72 hrs by cell-titer glo assay; assay type: functional, cell-based; conditions: DU-145, 72 h
Jurkat [8] = assay: Cell cycle arrest in human Jurkat cells assessed as accumulation at S phase at 10 uM after 24 hrs by FITC/propidium iodide staining-based FACS flow cytometric analysis (reference value: 15.3%); assay type: functional; method in brief: as §1
Jurkat [9] = assay: Induction of apoptosis in human Jurkat cells assessed as PARP cleavage at 1 to 10 uM after 24 hrs by Western blot analysis; assay type: functional, cell-based
Jurkat [10] = assay: Cell cycle arrest in human Jurkat cells assessed as accumulation at G2/M phase at 10 uM after 24 hrs by FITC/propidium iodide staining-based FACS flow cytometric analysis (reference value: 13.2%); assay type: functional; method in brief: as §1
A549 = assay: Cytotoxicity against human A549 cells assessed as growth inhibition by measuring cellular ATP level after 72 hrs by cell-titer glo assay; assay type: functional, cell-based; conditions: A549, 72 h
[11] = biological target: Histone deacetylase 3/NCoR1 (Homo sapiens, UniProt O15379); assay: Inhibition of recombinant HDAC3-NCoR1 (unknown origin) using MAL as substrate incubated for 3 hrs prior to substrate addition measured after 60 mins by fluorescence plate reader analysis; assay type: protein-complex assay
[12] = biological target: Histone deacetylase 3/NCoR1 (Homo sapiens) (UniProt O15379+O75376); assay: Competitive inhibition of recombinant HDAC3-NCoR1 (unknown origin) assessed as fast tight binding at 0.016 to 1 uM; assay type: protein-complex assay
Histone deacetylase 2 = Histone deacetylase 2 (Homo sapiens, UniProt Q92769); assay: Inhibition of recombinant His-tagged HDAC2 (1 to 488) (unknown origin) using MAL as substrate incubated for 3 hrs prior to substrate addition measured after 60 mins by fluorescence plate reader analysis
[13] = biological target: T1, Protein deacetylase HDAC6 (Homo sapiens, UniProt Q9UBN7); assay: Inhibition of recombinant His-tagged HDAC6 (unknown origin) using Fluor-de-Lys SIRT1 as substrate incubated for 3 hrs prior to substrate addition measured after 60 mins by fluorescence plate reader analysis
T1 sequence (Q9UBN7 whole entry): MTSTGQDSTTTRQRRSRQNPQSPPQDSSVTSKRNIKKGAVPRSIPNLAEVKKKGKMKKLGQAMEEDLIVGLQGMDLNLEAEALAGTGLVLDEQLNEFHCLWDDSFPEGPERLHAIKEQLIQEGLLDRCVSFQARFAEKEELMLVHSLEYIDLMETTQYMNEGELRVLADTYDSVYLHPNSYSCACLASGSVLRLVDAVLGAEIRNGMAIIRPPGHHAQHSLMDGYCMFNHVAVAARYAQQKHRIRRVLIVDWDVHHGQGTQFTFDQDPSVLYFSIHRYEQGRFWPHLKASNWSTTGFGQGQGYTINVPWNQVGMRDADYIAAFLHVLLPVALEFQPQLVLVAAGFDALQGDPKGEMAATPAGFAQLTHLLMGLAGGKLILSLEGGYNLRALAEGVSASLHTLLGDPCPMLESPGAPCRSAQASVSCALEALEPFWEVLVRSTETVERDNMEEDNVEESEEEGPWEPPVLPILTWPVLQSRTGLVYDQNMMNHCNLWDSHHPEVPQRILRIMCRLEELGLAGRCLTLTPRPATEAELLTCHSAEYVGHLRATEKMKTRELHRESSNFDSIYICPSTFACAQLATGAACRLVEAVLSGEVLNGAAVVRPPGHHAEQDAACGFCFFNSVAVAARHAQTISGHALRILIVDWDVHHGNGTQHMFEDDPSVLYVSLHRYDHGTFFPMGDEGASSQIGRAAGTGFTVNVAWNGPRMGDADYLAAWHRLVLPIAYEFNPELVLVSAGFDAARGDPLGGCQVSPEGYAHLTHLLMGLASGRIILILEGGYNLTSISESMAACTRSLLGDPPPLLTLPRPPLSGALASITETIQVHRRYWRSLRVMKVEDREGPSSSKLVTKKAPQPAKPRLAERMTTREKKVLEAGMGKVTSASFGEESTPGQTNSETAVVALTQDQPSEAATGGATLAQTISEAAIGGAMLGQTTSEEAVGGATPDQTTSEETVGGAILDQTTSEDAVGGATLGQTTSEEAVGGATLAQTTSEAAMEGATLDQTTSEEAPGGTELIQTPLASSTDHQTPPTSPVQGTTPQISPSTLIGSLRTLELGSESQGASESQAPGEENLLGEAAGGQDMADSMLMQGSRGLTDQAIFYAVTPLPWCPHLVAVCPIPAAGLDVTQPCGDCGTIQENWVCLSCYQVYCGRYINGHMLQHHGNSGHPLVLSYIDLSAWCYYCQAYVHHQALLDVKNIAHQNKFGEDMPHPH

Histone deacetylase 8 = biological target: T2, Histone deacetylase 8 (Homo sapiens, UniProt Q9BY41); assay: Inhibition of recombinant HDAC8 (unknown origin) expressed in Escherichia coli BL21 using MAL as substrate incubated for 15 mins prior to substrate addition measured after 60 mins by fluorescence plate reader analysis
T2 sequence (Q9BY41 whole entry): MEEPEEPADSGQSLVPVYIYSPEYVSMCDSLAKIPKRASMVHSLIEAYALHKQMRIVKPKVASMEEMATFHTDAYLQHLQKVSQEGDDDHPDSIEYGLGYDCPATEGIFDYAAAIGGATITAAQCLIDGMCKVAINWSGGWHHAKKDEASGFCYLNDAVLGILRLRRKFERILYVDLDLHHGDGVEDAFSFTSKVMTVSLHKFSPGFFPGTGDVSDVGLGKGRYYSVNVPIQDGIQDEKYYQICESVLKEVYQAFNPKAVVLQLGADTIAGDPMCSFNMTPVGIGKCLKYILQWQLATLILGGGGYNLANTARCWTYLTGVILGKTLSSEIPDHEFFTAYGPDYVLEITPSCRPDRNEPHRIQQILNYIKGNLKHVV

Histone deacetylase 1 = Histone deacetylase 1 (Homo sapiens, UniProt Q13547); assay: Inhibition of recombinant C-terminal FLAG-tagged HDAC1 (unknown origin) expressed in Escherichia coli BL21 using MAL as substrate incubated for 1 hr prior to substrate addition measured after 60 mins by fluorescence plate reader analysis
HeLa [14] = assay: Cell cycle arrest in human HeLa cells assessed as accumulation at G2/M phase at 10 uM after 24 hrs by FITC/propidium iodide staining-based FACS flow cytometric analysis; assay type: functional; method in brief: as §1

Chain of Histone deacetylase 3/NCoR1 (O15379 whole entry): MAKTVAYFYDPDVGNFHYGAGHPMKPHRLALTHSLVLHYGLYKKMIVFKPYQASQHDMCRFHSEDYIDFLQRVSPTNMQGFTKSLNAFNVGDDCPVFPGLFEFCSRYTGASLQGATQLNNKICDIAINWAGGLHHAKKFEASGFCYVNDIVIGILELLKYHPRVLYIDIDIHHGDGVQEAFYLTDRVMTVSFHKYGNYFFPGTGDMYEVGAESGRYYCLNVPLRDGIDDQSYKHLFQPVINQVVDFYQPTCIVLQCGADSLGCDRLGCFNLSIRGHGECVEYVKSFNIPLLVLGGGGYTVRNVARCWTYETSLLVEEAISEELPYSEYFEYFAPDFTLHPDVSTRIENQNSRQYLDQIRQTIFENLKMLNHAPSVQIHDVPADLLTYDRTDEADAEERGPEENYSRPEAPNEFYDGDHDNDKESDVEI
Chain of Histone deacetylase 3/NCoR1 (O75376 whole entry, further chain): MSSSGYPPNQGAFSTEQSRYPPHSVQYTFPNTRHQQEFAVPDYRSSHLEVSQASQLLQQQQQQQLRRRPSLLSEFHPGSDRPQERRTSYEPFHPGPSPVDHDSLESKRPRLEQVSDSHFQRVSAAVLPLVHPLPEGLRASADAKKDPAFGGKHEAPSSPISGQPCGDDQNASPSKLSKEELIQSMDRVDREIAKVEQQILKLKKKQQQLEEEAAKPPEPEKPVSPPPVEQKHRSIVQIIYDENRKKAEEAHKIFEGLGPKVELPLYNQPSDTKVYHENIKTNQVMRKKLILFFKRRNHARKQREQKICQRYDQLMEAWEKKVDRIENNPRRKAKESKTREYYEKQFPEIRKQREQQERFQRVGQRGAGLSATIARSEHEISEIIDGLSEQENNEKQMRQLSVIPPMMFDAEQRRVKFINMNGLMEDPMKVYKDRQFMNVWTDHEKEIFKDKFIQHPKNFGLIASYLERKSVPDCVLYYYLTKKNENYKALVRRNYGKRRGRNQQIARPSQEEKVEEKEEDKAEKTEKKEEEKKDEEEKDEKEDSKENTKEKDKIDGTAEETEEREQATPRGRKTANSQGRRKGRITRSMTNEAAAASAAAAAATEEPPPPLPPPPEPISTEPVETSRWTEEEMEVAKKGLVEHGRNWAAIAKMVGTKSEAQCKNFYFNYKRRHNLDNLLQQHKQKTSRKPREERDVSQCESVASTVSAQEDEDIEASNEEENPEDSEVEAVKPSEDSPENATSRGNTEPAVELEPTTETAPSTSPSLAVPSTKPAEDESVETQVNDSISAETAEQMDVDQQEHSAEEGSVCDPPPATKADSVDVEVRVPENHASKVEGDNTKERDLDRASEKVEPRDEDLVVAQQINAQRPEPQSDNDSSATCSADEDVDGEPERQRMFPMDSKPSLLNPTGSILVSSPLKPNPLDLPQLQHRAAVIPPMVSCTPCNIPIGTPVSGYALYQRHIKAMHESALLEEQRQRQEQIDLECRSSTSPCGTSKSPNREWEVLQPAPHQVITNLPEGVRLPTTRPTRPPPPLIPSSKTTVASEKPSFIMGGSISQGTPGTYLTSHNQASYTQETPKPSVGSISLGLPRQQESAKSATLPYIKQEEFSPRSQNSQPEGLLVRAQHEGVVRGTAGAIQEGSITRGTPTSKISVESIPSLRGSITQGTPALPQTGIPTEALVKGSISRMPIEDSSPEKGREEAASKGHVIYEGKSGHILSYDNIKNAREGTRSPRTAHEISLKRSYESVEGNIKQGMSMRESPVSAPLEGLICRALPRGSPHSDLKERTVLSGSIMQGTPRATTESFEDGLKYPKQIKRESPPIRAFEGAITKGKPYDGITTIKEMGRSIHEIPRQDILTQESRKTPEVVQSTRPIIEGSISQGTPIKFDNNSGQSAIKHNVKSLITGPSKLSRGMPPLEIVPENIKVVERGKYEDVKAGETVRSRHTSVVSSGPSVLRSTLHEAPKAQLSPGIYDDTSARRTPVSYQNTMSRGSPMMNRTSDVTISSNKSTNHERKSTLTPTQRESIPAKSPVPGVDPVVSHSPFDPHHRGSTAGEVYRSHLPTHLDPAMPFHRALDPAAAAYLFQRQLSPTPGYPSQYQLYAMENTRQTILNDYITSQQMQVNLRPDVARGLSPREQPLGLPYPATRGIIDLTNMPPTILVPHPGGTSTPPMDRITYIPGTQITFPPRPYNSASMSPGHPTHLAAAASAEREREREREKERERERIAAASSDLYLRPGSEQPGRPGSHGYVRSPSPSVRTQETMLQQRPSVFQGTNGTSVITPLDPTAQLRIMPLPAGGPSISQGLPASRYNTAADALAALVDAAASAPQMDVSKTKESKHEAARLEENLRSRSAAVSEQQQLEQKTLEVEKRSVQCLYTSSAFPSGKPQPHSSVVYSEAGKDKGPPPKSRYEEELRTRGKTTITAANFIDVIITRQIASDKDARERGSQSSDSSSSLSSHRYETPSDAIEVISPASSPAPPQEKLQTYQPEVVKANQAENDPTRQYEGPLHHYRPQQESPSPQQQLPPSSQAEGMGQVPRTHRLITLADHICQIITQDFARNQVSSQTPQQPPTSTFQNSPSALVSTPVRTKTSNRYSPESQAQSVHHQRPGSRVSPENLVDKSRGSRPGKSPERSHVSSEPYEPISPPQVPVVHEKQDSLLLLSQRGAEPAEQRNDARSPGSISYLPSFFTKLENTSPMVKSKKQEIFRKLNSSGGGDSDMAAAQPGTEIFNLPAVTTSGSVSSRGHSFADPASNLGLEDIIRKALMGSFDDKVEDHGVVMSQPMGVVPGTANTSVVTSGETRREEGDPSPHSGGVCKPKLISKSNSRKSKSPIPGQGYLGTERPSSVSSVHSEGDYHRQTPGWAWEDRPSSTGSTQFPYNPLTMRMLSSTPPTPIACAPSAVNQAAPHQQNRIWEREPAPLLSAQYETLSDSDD
Chain of Histone deacetylase 2 (Q92769 whole entry): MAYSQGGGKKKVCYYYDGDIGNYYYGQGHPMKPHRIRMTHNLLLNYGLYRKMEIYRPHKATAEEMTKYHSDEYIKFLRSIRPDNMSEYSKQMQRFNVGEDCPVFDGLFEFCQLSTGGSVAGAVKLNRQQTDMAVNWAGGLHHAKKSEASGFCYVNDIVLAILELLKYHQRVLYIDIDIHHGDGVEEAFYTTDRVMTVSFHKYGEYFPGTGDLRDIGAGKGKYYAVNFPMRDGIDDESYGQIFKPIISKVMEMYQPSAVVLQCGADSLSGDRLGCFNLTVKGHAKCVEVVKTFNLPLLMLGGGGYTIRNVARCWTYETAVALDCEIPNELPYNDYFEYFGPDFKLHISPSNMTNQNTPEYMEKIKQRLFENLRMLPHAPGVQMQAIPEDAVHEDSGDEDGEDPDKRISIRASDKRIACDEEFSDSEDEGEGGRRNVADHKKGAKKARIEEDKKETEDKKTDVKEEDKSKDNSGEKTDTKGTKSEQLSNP
Chain of Histone deacetylase 1 (Q13547 whole entry): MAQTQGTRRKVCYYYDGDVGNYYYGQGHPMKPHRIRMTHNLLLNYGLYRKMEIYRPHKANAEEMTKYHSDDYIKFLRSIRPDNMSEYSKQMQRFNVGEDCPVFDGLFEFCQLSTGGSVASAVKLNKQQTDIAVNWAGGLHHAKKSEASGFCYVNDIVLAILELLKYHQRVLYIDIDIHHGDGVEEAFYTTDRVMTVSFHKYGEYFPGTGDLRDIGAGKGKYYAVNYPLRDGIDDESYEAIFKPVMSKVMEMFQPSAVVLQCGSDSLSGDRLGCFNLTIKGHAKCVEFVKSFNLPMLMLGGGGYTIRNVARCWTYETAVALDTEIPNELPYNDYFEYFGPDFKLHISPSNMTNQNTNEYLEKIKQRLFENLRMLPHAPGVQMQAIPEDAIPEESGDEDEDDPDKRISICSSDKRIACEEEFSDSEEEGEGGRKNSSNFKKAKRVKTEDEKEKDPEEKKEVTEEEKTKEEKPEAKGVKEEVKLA

SMILES: Nc1ccccc1NC(=O)c1ccc(CNc2nccc(-c3cccnc3)n2)cc1 [MOCETINOSTAT]
- Activity (Jurkat [1]): 26.2%
- Activity (Jurkat [2]): 17.4%
- Activity (Jurkat [3]): 41.3%
- Activity (Jurkat [4]): 10.2%
- Activity (Jurkat [5]): 39.8%
- Activity (HeLa [6]): inactive
- IC50 (HCT-116): 700 nM
- IC50 (MCF7): 1260 nM
- Activity (Jurkat [7]): 8.7%
- IC50 (DU-145): 2060 nM
- Activity (Jurkat [8]): 32.4%
- Activity (Jurkat [9]): Active
- Activity (Jurkat [10]): 24%
- IC50 (A549): 1730 nM

SMILES: O=C(NO)c1ccc(CNc2nccc(-c3cccnc3)n2)cc1
- IC50 [11]: 31 nM
- inhibition [12]: Active
- IC50 (Histone deacetylase 2): 219 nM
- IC50 [13]: 42 nM
- IC50 (Histone deacetylase 8): 410 nM

SMILES: Nc1ccccc1NC(=O)c1ccc(CNC2=NC(=O)C(c3ccccc3)N2)cc1 (racemic)
- Activity (Jurkat [1]): 65.5%
- Activity (Jurkat [2]): 3.1%
- IC50 [11]: 14 nM
- IC50 (Histone deacetylase 2): 56 nM
- IC50 [13]: > 20000 nM
- IC50 (Histone deacetylase 1): 350 nM
- Activity (Jurkat [3]): 7.4%
- Activity (Jurkat [4]): 15.1%
- Activity (Jurkat [5]): 55.2%
- Activity (HeLa [6]): inactive
- IC50 (HCT-116): 18200 nM
- IC50 (MCF7): 30100 nM
- Activity (Jurkat [7]): 22.3%
- IC50 (Histone deacetylase 8): 8000 nM
- IC50 (DU-145): > 50000 nM
- Activity (Jurkat [8]): 20.7%
- Activity (HeLa [14]): Active
- Activity (Jurkat [9]): Active
- Activity (Jurkat [10]): 10.7%
- IC50 (A549): > 50000 nM
